Assay results reported in PubChem BioAssay.
Results filed as inconclusive are left out.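 How the source made its calls, unless noted: active means growth inhibition above 25% in both replicates, a cutoff set 3 SD above the mean; inconclusive means above 25% in only one replicate; inactive means the rest.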

How the values were obtained:
[1] = S. cerevisiae growth inhibition in permissive medium (OD615), pilot counter-assay for S. cerevisiae lifespan shortening project, permissive growth control (AID 705); settings: OD615, 24 h, at 10 µM, stronger effect = higher value
Outline: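 System – S. cerevisiae with engineered DeaD lifespan system · Buffer or medium – SC raffinose/galactose permissive medium · Schedule – cells pre-grown 4 h, then 24 h compound exposure, 30 °C humidified · Technique – culture turbidity as optical density at 615 nm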

[2] = S. cerevisiae growth inhibition in restrictive medium, OD615, pilot screen, restrictive growth control, yeast lifespan reduction project (AID 706;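 active means growth inhibition above a set limit, 3 SD over mean compound inhibition, in both replicates, cut at about 43% in these data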;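 further: modified DeaD lifespan yeast strain shifted to restrictive glucose medium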); settings: OD615, 48 h, at 10 µM, stronger effect = higher value
Outline: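 Material: engineered S. cerevisiae DeaD strain / Medium: glucose-based CSMM-D restrictive medium / Compound: single dose of 10 µM compound final, 0.25% DMSO / Timing: 4 h pre-incubation, 48 h exposure at 30 °C / Technique: OD615 absorbance reading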

[3] = doxorubicin toxicity protection in MRP-1 cells – H69AR cells, CellTiter-Glo, duplicate, MRP-1 activator project, pilot screen (AID 807;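 active means viability increase at or above a cutoff of the median across tested compounds plus 3 SD, cut at about 8.5% in these data, passing the limit was not always enough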;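 further: compound pretreatment 18-22 h then 72 h combined with doxorubicin; 0% = doxorubicin alone and 100% = vehicle without doxorubicin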); settings: H69AR viability with doxorubicin, CellTiter-Glo luminescence; at 10 µM; stronger effect = higher value
[4] = viability of HCT116 without oncogenic beta-catenin – human colon tumor cells, pilot screen (AID 823;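 active means cell viability at or below a set limit in both duplicate runs, the limit being the all-compound median minus 4 SD, cut at about 23% in these data, passing the limit was not always enough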;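 further: 0% = wells killed by 20 µM Hyamine and 100% = untreated DMSO cell wells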); settings: HCT116 beta-catenin knockout viability, CellTiter-Glo, 60 h; at 10 µM; stronger effect = lower value
[5] = viability of PTEN-null HCT116 cells – cell-based, HCT116 clonal line, CellTiter-Glo, pilot screen (AID 824;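 active means viability at or below 27.92% in each of two runs, the all-compound median minus 4 SD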;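 further: 0% = 20 µM Hyamine control and 100% = vehicle cell control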); settings: HCT116 PTEN-deleted viability, 60 h, at 10 µM, stronger effect = lower value
[6] = RAM pathway blockade in budding yeast – dse1pr::URA3 reporter, 5-FOA selection, pilot screen (AID 869;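 active means inhibition over a set limit, the all-compound mean plus 3 SD, in both replicate runs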;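 further: 0% = DMSO wells with no growth and 100% = 10 µM 1-NA-PP1 with full growth; RAM network block rescues cells from 5-FOA so hits raise OD615 growth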); settings: S. cerevisiae dse1pr::URA3 5-FOA growth, OD615, 2 d; at 10 µM; stronger effect = higher value; strain carries analog-sensitive mutant Cbk1 kinase
[7] = RAM signaling pathway blockade in yeast – S. cerevisiae, Pdr1DBD-CYC8 efflux-inhibited sensitized strain, primary screen (AID 1298;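 active means RAM network inhibition above 8.4% in each of two replicates, 3 SD over the compound average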;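 further: 0% = DMSO untreated cells without growth and 100% = 10 µM 1-NA-PP1 full growth; higher means more yeast growth rescued from 5-FOA killing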); settings: S. cerevisiae cbk1-as DSE1-URA3 strain, 5-FOA growth OD615, 2 d; at 50 µM; stronger effect = higher value

CC1CCCCN1C(=O)c1ccccc1NC(=O)c1ccco1 (configuration not stated)
inactive: growth inhibition [1] -17.6% | growth inhibition [2] -14.8% | viability increase [3] -2.69% | viability [4] 94.7% | viability [5] 96.5% | inhibition [6] 2.17% | RAM network inhibition [7] 1.7%

Cc1cc(Nc2cccc(C)c2C)n2ncnc2n1
inactive: growth inhibition [1] -5.19% | growth inhibition [2] -1.32% | viability increase [3] -0.81% | viability [4] 95.1% | viability [5] 94.3% | inhibition [6] -0.155% | RAM network inhibition [7] -1.31%

COc1cccc(C2CC(=O)N3CN(c4cccc(Cl)c4C)CSC3=C2C#N)c1OC (configuration not stated)
inactive: growth inhibition [1] 5.33% | growth inhibition [2] 19.4% | viability increase [3] -4.11% | viability [4] 73.2% | viability [5] 63.9% | inhibition [6] 3.38% | RAM network inhibition [7] 7.39%

COc1ccc(Cl)cc1NC(=O)C1CCCO1 (configuration not stated)
inactive: growth inhibition [1] 0.985% | growth inhibition [2] -9.53% | viability increase [3] -2.12% | viability [4] 98.9% | viability [5] 94.7% | inhibition [6] 1.42% | RAM network inhibition [7] 2.75%

Cc1ccc2[nH]c(=O)c(-c3noc(C(C)C)n3)cc2c1
inactive: growth inhibition [1] -11.9% | growth inhibition [2] -1.75% | viability increase [3] -2.88% | viability [4] 114% | viability [5] 96.5% | inhibition [6] 0.48% | RAM network inhibition [7] 5.62%

CCC(=O)N1c2ccccc2-c2nnc(SC)nc2OC1c1ccc(N(C)C)cc1 (configuration not stated)
inactive: growth inhibition [1] -3.95% | growth inhibition [2] 4.3% | viability increase [3] -6.55% | viability [4] 93.8% | viability [5] 91.5% | inhibition [6] 3.08% | RAM network inhibition [7] 1.82%

CCC(C#CCN1CCOCC1)(CC)OCCC#N
inactive: growth inhibition [1] -6.57% | growth inhibition [2] -3.89% | viability increase [3] -0.51% | viability [4] 97% | viability [5] 95.9% | inhibition [6] 1.35% | RAM network inhibition [7] 0.88%

COC(=O)C1CCN(C(=O)c2ccccc2NC(C)=O)CC1
inactive: growth inhibition [1] -12% | growth inhibition [2] -16.4% | viability increase [3] -0.52% | viability [4] 101% | viability [5] 99.6% | inhibition [6] -0.23% | RAM network inhibition [7] 2.21%

Cc1cccc(OCCSc2cc(C)nc(N)n2)c1
inactive: growth inhibition [1] -6.16% | growth inhibition [2] -8.02% | viability increase [3] -1.44% | viability [4] 89.1% | viability [5] 79.1% | inhibition [6] -0.215% | RAM network inhibition [7] -2.06%

Cc1c2cn[nH]c(=O)c2c(C)n1Cc1ccc(F)cc1
inactive: growth inhibition [1] -17.7% | growth inhibition [2] -15% | viability increase [3] -3.21% | viability [4] 90.7% | viability [5] 98.5% | inhibition [6] 1.83% | RAM network inhibition [7] 5.11%

C=CCNc1ncnc2c1cnn2-c1cccc(C)c1
inactive: growth inhibition [1] 8.9% | growth inhibition [2] 1.8% | viability increase [3] -1.03% | viability [4] 101% | viability [5] 98.5% | inhibition [6] 3.21% | RAM network inhibition [7] 0.06%

Cc1ccc(-n2ncc3c(=O)[nH]c(SCC(=O)N4CCC(C)CC4)nc32)cc1C
inactive: growth inhibition [1] -0.265% | growth inhibition [2] -3.58% | viability increase [3] -5.08% | viability [4] 89% | viability [5] 85.3% | inhibition [6] 1.89% | RAM network inhibition [7] 2.86%

Cc1nc(CNS(=O)(=O)c2ccc3ccccc3c2)cs1
inactive: growth inhibition [1] -0.84% | growth inhibition [2] 3.39% | viability increase [3] -1.37% | viability [4] 97.8% | viability [5] 87.9% | inhibition [6] 2.13% | RAM network inhibition [7] 0%

Cc1ccc(C2/C(=C(/O)c3ccccc3)C(=O)C(=O)N2CCN2CCOCC2)o1 (configuration not stated)
inactive: growth inhibition [1] 8.83% | growth inhibition [2] 8.54% | viability increase [3] -1.8% | viability [4] 104% | viability [5] 96.7% | inhibition [6] 0.095% | RAM network inhibition [7] -0.05%

CC1CCCN(C(=O)C2CCN(S(=O)(=O)c3cccc4cccnc34)CC2)C1 (configuration not stated)
inactive: growth inhibition [1] 1.07% | growth inhibition [2] 3.5% | viability increase [3] -3.54% | viability [4] 89.6% | viability [5] 85.6% | inhibition [6] 1.04% | RAM network inhibition [7] 5.46%

CCN(CC)CCCNC(=O)Cn1ncc2c(=O)oc3ccc(C)cc3c21
inactive: growth inhibition [1] -23.9% | growth inhibition [2] -25.6% | viability increase [3] -1.87% | viability [4] 101% | viability [5] 92.3% | inhibition [6] 2.04% | RAM network inhibition [7] 5.92%

COc1ccc(N2Cc3cccc(C(=O)NC(C)CCc4ccco4)c3C2=O)cc1 (configuration not stated)
inactive: growth inhibition [1] -3.44% | growth inhibition [2] -3.73% | viability increase [3] 3.67% | viability [4] 95.3% | viability [5] 95.3% | inhibition [6] 1.92% | RAM network inhibition [7] 7.29%

CCn1c(/C=N/n2cnnc2)nc2ccccc21
inactive: growth inhibition [1] -6.04% | growth inhibition [2] -5.67% | viability increase [3] -0.75% | viability [4] 96.8% | viability [5] 92.8% | inhibition [6] 1.56% | RAM network inhibition [7] -0.99%

Cc1ccccc1-c1nc(CS(=O)CC(=O)NCCN2CCOCC2)c(C)o1 (configuration not stated)
inactive: growth inhibition [1] 0.43% | growth inhibition [2] 1.41% | viability increase [3] -1.4% | viability [4] 101% | viability [5] 91.2% | inhibition [6] 1.11% | RAM network inhibition [7] 9.97%

CCSc1nnc2c(n1)OC(c1ccc(C(=O)O)cc1)N(C(C)=O)c1ccccc1-2 (configuration not stated)
inactive: growth inhibition [1] -10.1% | growth inhibition [2] -2.9% | viability increase [3] -1.34% | viability [4] 107% | viability [5] 100% | inhibition [6] 1.66% | RAM network inhibition [7] 2.35%

COc1ccc(CN2CCNC(=O)C2CC(=O)O)c(OC)c1 (configuration not stated)
inactive: growth inhibition [1] -18.7% | growth inhibition [2] -24% | viability increase [3] -2.1% | viability [4] 105% | viability [5] 93.1% | inhibition [6] 2.47% | RAM network inhibition [7] 1.42%

Clc1ccc(C2CC(c3cccs3)n3ncnc3N2)cc1Cl (configuration not stated)
inactive: growth inhibition [1] -2.88% | growth inhibition [2] 29.1% | viability increase [3] -5.77% | viability [4] 80.2% | viability [5] 72.9% | inhibition [6] 0.94% | RAM network inhibition [7] -1.53%

C=CCNC(=O)COc1ccc(Br)cc1Cl
inactive: growth inhibition [1] -15.7% | growth inhibition [2] -6.88% | viability increase [3] 1.27% | viability [4] 99% | viability [5] 91.2% | inhibition [6] 1.36% | RAM network inhibition [7] 9.74%

CCOC(=O)C1CCN(C(=O)c2cc3c(-c4ccc(OC)c(OC)c4)nn(C)c3s2)CC1
inactive: growth inhibition [1] -7.02% | growth inhibition [2] -7.66% | viability increase [3] -2.04% | viability [4] 107% | viability [5] 98.9% | inhibition [6] 0.595% | RAM network inhibition [7] 5.7%

CCOC(=O)Cn1c(=O)oc2cc(S(=O)(=O)Nc3cccc(C)c3)ccc21
inactive: growth inhibition [1] -5.58% | growth inhibition [2] -22.1% | viability increase [3] -0.66% | viability [4] 65.5% | viability [5] 79% | inhibition [6] 1% | RAM network inhibition [7] 2.63%

COC(=O)c1cn(NC(=O)c2ccc3c(c2)OCO3)c(=O)c2ccccc12
inactive: growth inhibition [1] -4.02% | growth inhibition [2] -1.45% | viability increase [3] -2.75% | viability [4] 96.3% | viability [5] 97.3% | inhibition [6] 1.44% | RAM network inhibition [7] 6.69%

Cn1c(=O)c2c(nc(NCc3ccccc3)n2Cc2ccc(F)cc2)n(C)c1=O
inactive: growth inhibition [1] -2.42% | growth inhibition [2] -16.9% | viability increase [3] -5.47% | viability [4] 65.9% | viability [5] 54.1% | inhibition [6] 2.54% | RAM network inhibition [7] 3.33%

C=CCn1c(CSc2nc3ccccc3s2)nnc1SCC(=O)NCc1ccco1
inactive: growth inhibition [1] 1.06% | growth inhibition [2] 30.4% | viability increase [3] -3.87% | viability [4] 96.6% | viability [5] 90.4% | inhibition [6] 0.105% | RAM network inhibition [7] 2.19%

O=C(Cn1cc(C(=O)c2cccs2)c2ccccc21)NCc1ccc2c(c1)OCO2
inactive: growth inhibition [1] -5.79% | growth inhibition [2] -15.1% | viability increase [3] -2.32% | viability [4] 94.6% | viability [5] 86.4% | inhibition [6] 1.08% | RAM network inhibition [7] 2.74%

O=C(Cn1nc(-c2ccccc2)ccc1=O)Nc1ccc(N2CCN(C(=O)c3ccccc3)CC2)cc1
inactive: growth inhibition [1] -10.1% | growth inhibition [2] -24.7% | viability increase [3] -1.77% | viability [4] 94.5% | viability [5] 87.3% | inhibition [6] 2.17% | RAM network inhibition [7] 8.82%

Cc1cc(C(=O)Nc2ccc3c(c2)OCCO3)co1
inactive: growth inhibition [1] -4.03% | growth inhibition [2] 5.26% | viability increase [3] -0.16% | viability [4] 96.7% | viability [5] 92.1% | inhibition [6] 0.06% | RAM network inhibition [7] -0.41%

COc1ccc(C2C(C(=O)Nc3cccc(C)n3)c3ccccc3C(=O)N2C)cc1OC (configuration not stated)
inactive: growth inhibition [1] 5.62% | growth inhibition [2] 5.49% | viability increase [3] -1.04% | viability [4] 103% | viability [5] 99.6% | inhibition [6] -0.04% | RAM network inhibition [7] 3.5%

CCOC(=O)c1c(NC(=O)c2ccco2)sc2c1CCCC2
inactive: growth inhibition [1] -15.7% | growth inhibition [2] -15.4% | viability increase [3] 1.84% | viability [4] 97.8% | viability [5] 101% | inhibition [6] 4.13% | RAM network inhibition [7] 1.41%

CC(C)C(=O)Nc1ccc(Nc2ccccc2)cc1
inactive: growth inhibition [1] -3.29% | growth inhibition [2] -8.34% | viability increase [3] 0.79% | viability [4] 105% | viability [5] 104% | inhibition [6] 0.87% | RAM network inhibition [7] 2.52%

COc1ccc(N2CCN(c3cc(C)c4ccc(O)cc4n3)CC2)cc1
inactive: growth inhibition [1] 3.12% | growth inhibition [2] 10.5% | viability increase [3] -2.1% | viability [4] 75.7% | viability [5] 79.8% | inhibition [6] 0.39% | RAM network inhibition [7] 6.62%

Cc1cccc2sc(NC(=O)CCNS(=O)(=O)c3cccc4nonc34)nc12
inactive: growth inhibition [1] -11.1% | growth inhibition [2] -6.5% | viability increase [3] -5.31% | viability [4] 86.1% | viability [5] 80.7% | inhibition [6] 2.71% | RAM network inhibition [7] 7.24%
